Assay: Toxicity liver stage against HepG2, at 10uM
Assay type: cell-based
Set-up: test concentration 10 uM, cell line HepG2-A16-CD81EGFP
Details: human, HepG2-A16-CD81EGFP cells; read-out: INHIBITION
Summary of the method: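 Uninfected HepG2-A16-CD81EGFP cells, 3 × 10^3 per well, 1536-well, plated on prespotted compound at 10 μM final, parasite-free screening media added to match infected plates; puromycin 10 μM positive, DMSO 0.5% negative; run in parallel with 48 h PbLuc assay at 37 °C, 5% CO2; viability by CellTiter-Glo luminescence, normalized to controls.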

Structure (SMILES) | cytotoxicity at 10 µM [%]
c1ccc2c(Cc3nnc([C@H]4CCN(C5CCCCC5)C4)o3)c[nH]c2c1 | -0.00726
CCOC(=O)CNC(=O)Cn1c(-c2ccoc2)nc(C)c1C | -2.8
CNC(=O)CN(C(=O)c1ccccc1)[C@H]1C[C@H]2CCOC[C@H]2C1 | -4.36
O=C(c1cnc(-c2noc3cc(N4CCCC4)ccc23)s1)N1CCCC1 | -3.83
CNC(=O)N1CC[C@@H]2CN(CCc3cccc(OC)c3)S(=O)(=O)[C@@H]2CC1 | -1.46
COC[C@H]1CC[C@H]2[C@H](CCN2C(=O)c2ccncc2F)O1 | -4.61
COc1nn(C)c2c1CCCN(C(=O)c1cccn1C)C2 | 1.53
Cc1cc(=O)[nH]c(=O)n1COCCOCc1ccccc1 | 3.36
O=C1CC[C@H]2[C@H](CCN2C(=O)C2CCCO2)N1Cc1ccncc1 (some centres not stated) | 0.898
O=C(O)CSc1nccc(-c2ccc3c(c2)OCO3)n1 | -3.61
Cc1cc(C(F)F)nn1CC(=O)NCc1nccn1C | -2.17
Nc1nc(N)c2c(n1)OC1(COCCN(Cc3nccs3)C1)C2 (configuration not stated) | -0.56
O=C(O)C1CN(c2cncc(Cc3ccccc3)n2)C1 | 0.885
CC1CCN(Cc2c(C(C)C)[nH]c3ncccc23)CC1 | -6.43
CCN(CC)C(=O)CN1CCC(c2nc(C)c3c(n2)N(C)CCC3)CC1 | 4.14
CC(C)OCC(=O)N1CCC(c2ncncc2-c2ccnc(N)c2)C1 (configuration not stated) | -2.44
Clc1ccc(CN(CCN2CCOCC2)Cc2cccnc2)cc1Cl | -9.96
COCCN1CCCC1c1nccnc1Nc1ncc(C)s1 (configuration not stated) | -7.99
CC(C)(C)SCC(=O)Nc1cc(-n2nnnc2C2CC2)ccc1F | -12
CSc1cc2c(cc1NC(=O)NCc1ccncc1)OCCO2 | 7.55
CCC(CO)Nc1nc(C(F)F)nc2ccccc12 (configuration not stated) | 1.26
CCOC(C)c1nccn1Cc1noc(CC)n1 (configuration not stated) | -9.06
CN1CCN(C2CCN(Cc3noc(-c4ccccc4)n3)CC2)C1=O | 9.5

Structure (SMILES) | cytotoxicity at 10 µM [%]
O=C1CC(C(=O)NCc2ccccc2Oc2ccccc2F)CCN1 (configuration not stated) | -2.81
Cc1nc(C(=O)N2CCCC(c3nc(C(C)C)cs3)C2)c[nH]1 (configuration not stated) | -41.7
Cc1csc(N(C)C(=O)C2CC(=O)N(CCc3ccccc3)C2)n1 (configuration not stated) | -99.4
N#CC1(NC(=O)c2ccc(F)cc2OC(F)F)CCOCC1 | 2.24
CCOC(=O)C(C)NC(=O)CCc1ccc(F)cc1 (configuration not stated) | -9.92
COCCN(C)CC1CCCN1S(=O)(=O)c1cc(C)oc1C (configuration not stated) | 0.729
COc1ccc(CC(=O)N2CCC(c3nncn3C)CC2)cc1F | 2.01
COc1c(C2CCCN2CC(=O)N2CCCCC2)c(C)nn1C (configuration not stated) | 0.113
COC(=O)N1CCC(Nc2ccc(Cl)c(C#N)n2)CC1 | 1.96
Cc1ccc(CCC(=O)N2CCn3c(nnc3C(C)C)C2)cc1Cl | -5.45
CC(C)c1n[nH]c(C2CN(C(=O)COc3ccc(F)cc3)CCO2)n1 (configuration not stated) | -5.7
O=C(NCCn1ccnc1)C1(c2ccc3c(c2)OCCO3)CCCC1 | -4.38
CCOC(=O)COc1cccc(NC(=O)C2COCCO2)c1 (configuration not stated) | 7.01
c1cc(C2CCN(Cc3nc(-c4ccsc4)no3)CC2)[nH]n1 | 8.44
Cc1c(C(C)NC(=O)C2CCCCC2)cnn1C (configuration not stated) | -4.79
CCc1nnc2n1CCN(C(=O)c1ccc3c(c1)[nH]c(=O)n3C)C2 | -3.22
Cc1cn(-c2ccccc2)nc1NS(=O)(=O)c1cc(C(=O)O)sc1C | -4.87
Cc1nc(C)n(CC2CCCN2CC(=O)NCCC#N)n1 (configuration not stated) | -2.78
CC(C)(O)CNC(=O)c1sccc1Br | -5.58
Cc1nn(-c2ccccc2)nc1C(=O)NCC(c1ccco1)N(C)C (configuration not stated) | 6.51
Cc1nc(C(=O)N(C)C2CC(=O)N(Cc3ccccc3)C2=O)cs1 (configuration not stated) | 0.423
CN1CC(C(=O)NC2(c3ccc(Cl)cc3)CCOCC2)CC1=O (configuration not stated) | 13.8
Cc1nc(C2CCCN2C(=O)c2ccc(=O)n(C)n2)no1 (configuration not stated) | -2.64

Structure (SMILES) | cytotoxicity at 10 µM [%]
Cc1cc(C(=O)O)c2c(Br)cccc2n1 | -0.575
Cc1ccc(C)c(CS(=O)(=O)CC(=O)NC(C)c2ccc(F)cc2F)c1 (configuration not stated) | 9.71
CC(C)c1nncn1CCNC(=O)c1ccc(Cl)cc1O | -5.01
O=C(NCC[S+]([O-])c1ccccc1)NCC(F)(F)F (configuration not stated) | -1.09
CCCNC(=O)Nc1cc2c(cc1SC)OCCO2 | -19
Nc1cc(CCCNC(=O)NC2CC2)nn1-c1ccccc1 | 1.54
Cc1cnn(CC2CCCN2Cc2coc(-c3cccs3)n2)c1 (configuration not stated) | -3.01
COc1ccc(OC)c(CNCCc2cc(F)cc3c2OCOC3)c1 | -8.08
Cc1nc(C)n(CC2CN(Cc3cccc(C(N)=O)c3)CCO2)n1 (configuration not stated) | 6.2
Cc1ccc(N2CCc3ncnc(N(C)C)c3CC2)nn1 | -102
CC1c2ncc(COCC3CC3)n2CCN1C(=O)c1ccn(C)n1 (configuration not stated) | 0.993
Cn1cc(-c2nnn3c2COC(CNC(=O)c2cccs2)C3)cn1 (configuration not stated) | 3.31
Fc1cccc(C2(CNC3CCOC4(CCOCC4)C3)CCOCC2)c1 (configuration not stated) | 0.616
CCn1c(C)nnc1SCCNc1cc(COC)ncn1 | 6.35
CCS(=O)(=O)N1CCOC(CCCc2ccccc2)C1 (configuration not stated) | -9.31
Cc1ccc(C)c2c(O)cc(CN[C@H]3CCCCNC3=O)nc12 | 5.63
Cc1ccccc1CC1(C(=O)O)CCCN(c2ncccn2)C1 (configuration not stated) | 1.25
COCCn1ccnc1-c1cc(CN2CCCCC2)cs1 | -151
CSCc1noc(CNC(=O)C2CCN(C(C)C)CC2)n1 | -2.86
Cc1cnc(C)c(N2CCC(c3nccn3Cc3cscn3)CC2)n1 | 1.89
CCOCc1nc2c(c(NC(COC)c3ccccn3)n1)CCNCC2 (configuration not stated) | -3.21
O=C(CCc1cc2n(n1)CCCNC2)NCCS(=O)(=O)N1CCCC1 | 0.698
COC(C)(C)CC(C)NCc1cn2ccccc2n1 (configuration not stated) | -3.48

Structure (SMILES) | cytotoxicity at 10 µM [%]
OC1CCN(c2ccnc(NCCN3CCc4ccccc4C3)n2)C1 (configuration not stated) | -11.8
CCOCCn1c(=O)[nH]c2cc(C(=O)N(C)Cc3ccno3)ccc21 | -1.79
CCN(CC)Cc1cc(C(=O)N2CCC3(CCN(C)CC3)C2)c(C)o1 | 4.92
O=S(=O)(Nc1ccc2c(c1)OCCO2)N1CCCCC1 | 3.96
CCc1cc(N2CCCNCC2)n2nc(C)c(C)c2n1 | 4.46
COc1ccccc1OC1(C(=O)O)CCN(c2nccnc2C)CC1 | -10.4
CN1CCC(CCNC(=O)c2ccc(N(C)S(C)(=O)=O)cc2Cl)CC1 | -10.1
Cc1cc(C)n(CC2CN(CC(=O)N3CCC3)CCO2)n1 (configuration not stated) | -10.7
Cc1cnn(CCNCC(=O)NC(C)c2ccc3c(c2)OCCO3)c1 (configuration not stated) | -1.58
COc1cc(C)nc(N2CCN(C(=O)c3cccc(C#N)c3)CC2)n1 | -3.54
NC(=O)C1CCN(C(=O)NCc2ccc(-c3ccn[nH]3)cc2)CC1 | -1.73
CCN(Cc1ccc2c(c1)OCCO2)C(=O)NCCc1cnn(C)c1 | -3.72
CS(=O)(=O)NC(=O)c1nnn(-c2ccccc2)c1C1CC1 | -7.09
Cc1noc(C2CCCN(C(=O)CCCNc3ncccn3)C2)n1 (configuration not stated) | -3.92
CC(=O)N1CCN(C(=O)CCn2c(C)nc3ccccc3c2=O)CC1 | -4.81
CCC(=O)Nc1ccc2c(ccn2CC(=O)N(CC)CC)c1 | -12.2
Cc1nn(C)c(Cl)c1C1CCCN1Cc1ccccn1 (configuration not stated) | -0.459
COc1ccc(C(=O)N2CCCC(n3cncn3)C2)nn1 (configuration not stated) | 5.58
Cc1c(F)cc(C(=O)O)cc1S(=O)(=O)Nc1ccc(F)c(C#N)c1 | -6.02
Cc1nnc(CN2CCCC(c3cc(C(N)=O)[nH]n3)C2)o1 (configuration not stated) | -7.32
CCN(Cc1ccc(OC)c(F)c1)C(=O)c1ccc(C)[nH]c1=O | -8.08
Cc1ccc(OCCNC(=O)C(C)n2cncn2)cc1 (configuration not stated) | -3.53
COc1ccc(COCC(O)CNC(=O)c2cccnc2)cc1 (configuration not stated) | 7.94

Structure (SMILES) | cytotoxicity at 10 µM [%]
Cc1cccc(C(=O)NCc2ccc(N3CCCCC3)nc2)n1 | 4.26
O=C(COCC1CC1)N1CCCC(n2cccn2)C1 (configuration not stated) | 4.6
O=C(CCOc1cccc(F)c1)N1CCCC(n2cncn2)C1 (configuration not stated) | -0.192
Cn1cnnc1C1CCCN(C(=O)c2ccccc2Cl)C1 (configuration not stated) | 3.59
CCOc1ncccc1C(=O)N(C)Cc1ncc(C)c(OC)c1C | 3.06
Cc1n[nH]c(C)c1NC(=O)CN1CCOC(Cn2cccn2)C1 (configuration not stated) | -2.82
O=C1CC[C@@H]2[C@@H](CCN2Cc2ccncc2)N1c1ccccc1 | -1.88
O=C([C@H]1CN(CCc2ccccc2)C[C@H]2OCC[C@@H]12)N1CCCO1 | -9.49
Cn1ncc2c1CN(Cc1ccc(F)cc1)CC2COCC1CC1 (configuration not stated) | 9.55
CN(C)C(=O)Cn1c2c(ccc1=O)CC(NCc1ccoc1)CC2 (configuration not stated) | 16.5
CS(=O)(=O)NCc1cnc2n1CCN(Cc1cccs1)CC2 | 3.04
O=C(c1ccno1)N1CCO[C@@H]2CC(COCc3ccccn3)C[C@H]21 (some centres not stated) | -103
Cc1ccc(S(=O)(=O)NCC(C)(C)N)c(F)c1 | 7.42
CNC(=O)CN1CCC2(CCCN(CC3CCOC3)C2)CC1 (configuration not stated) | -107
Cc1ccc(CS(=O)(=O)N2Cc3c(CN(C)C)nn(C)c3C2)cc1 | -98.2
Cc1ccc(CN2CCc3c(C(=O)N(C)C)nn(C)c3C2)s1 | -12.4
CN(C)[C@@H]1CN(C(=O)CCc2ccccc2)[C@@H]2CCCO[C@H]12 | -3.02
CC(C)N1CCC(c2nc3ccc(-c4ccnn4C)cn3n2)CC1 | 14.9
CC(C)NC(=O)C1c2c(ncn2C(C)C)CCN1Cc1ccccc1 (configuration not stated) | 0.167
COCC1N(C(=O)Nc2ccccc2)C2CCC1(O)CC2 (configuration not stated) | 3.15

From ChEMBL document CHEMBL4513216, “Probing the Open Global Health Chemical Diversity Library for Multistage-Active Starting Points for Next-Generation Antimalarials” (ACS Infect Dis, 2020)
